Data published in ChEMBL document CHEMBL1817603, “Antibacterial polyketides from the jellyfish-derived fungus Paecilomyces variotii” (2011).
≈ marks a conversion by molar mass, not a printed value.

Columns and labels:
Type in all cases: functional
[1] = tested on: Staphylococcus aureus; assay: Antimicrobial activity against Staphylococcus aureus SG 511 after 24 hrs by microtiter plate based MIC assay; details: SG 511, 24 h
Outline: (§1)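 Broth microdilution MIC in LB broth. Compounds were twofold serially diluted in 0.5% MeOH, and reference antibiotics were diluted from 40 to 0.31 μg/mL per well. The bacterial inoculum was adjusted by turbidity at 600 nm to a 0.5 McFarland standard. Test solution was added at one part to nine parts culture, then incubated at 36 °C for 24 h. The assay was run in triplicate, with vehicle-matched blank growth controls.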

[2] = tested on: Staphylococcus aureus; assay: Antimicrobial activity against methicillin-resistant Staphylococcus aureus 3089 after 24 hrs by microtiter plate based MIC assay; details: Staphylococcus aureus, 3089, 24 h; outline: as §1
[3] = tested on: Vibrio parahaemolyticus; assay: Antimicrobial activity against multidrug-resistant Vibrio parahaemolyticus 7001 after 24 hrs by microtiter plate based MIC assay; details: Vibrio parahaemolyticus, 7001, 24 h; outline: as §1

| SMILES | MIC [1] | MIC [2] | MIC [3] |
| --- | --- | --- | --- |
| CCCCCCCC[C@@H]1OC(=O)c2c(O)cccc21 [PAECILOCIN A] | > 40 µg/mL | > 40 µg/mL | > 40 µg/mL |
| CCCCCCCC[C@]1(OC)O[C@@H](OC)c2c(O)cccc21 [PAECILOCIN C] | 20 µg/mL (≈ 64.8 µM) | 40 µg/mL (≈ 130 µM) | > 40 µg/mL |
| CCCCCCCC[C@]1(OC)O[C@H](OC)c2c(O)cccc21 [PAECILOCIN B] | 5 µg/mL (≈ 16.2 µM) | 20 µg/mL (≈ 64.8 µM) | > 40 µg/mL |
| CN(C)[C@@H]1C(O)=C(C(N)=O)C(=O)[C@@]2(O)C(O)=C3C(=O)c4c(O)cccc4[C@@](C)(O)[C@H]3C[C@@H]12 [TETRACYCLINE] | 1.25 µg/mL (≈ 2.81 µM) | – | – |
| C[C@H]1COc2c(N3CCN(C)CC3)c(F)cc3c(=O)c(C(=O)O)cn1c23.C[C@H]1COc2c(N3CCN(C)CC3)c(F)cc3c(=O)c(C(=O)O)cn1c23.O [LEVOFLOXACIN] | – | – | 0.156 µg/mL |
| CN[C@H](CC(C)C)C(=O)N[C@H]1C(=O)N[C@@H](CC(N)=O)C(=O)N[C@H]2C(=O)N[C@H]3C(=O)N[C@H](C(=O)N[C@H](C(=O)O)c4cc(O)cc(O)c4-c4cc3ccc4O)[C@H](O)c3ccc(c(Cl)c3)Oc3cc2cc(c3O[C@@H]2O[C@H](CO)[C@@H](O)[C@H](O)[C@H]2O[C@H]2C[C@](C)(N)[C@H](O)[C@H](C)O2)Oc2ccc(cc2Cl)[C@H]1O [VANCOMYCIN] | – | 0.625 µg/mL (≈ 0.431 µM) | – |
